Activity calls are given as the source filed them. The rule behind the calls is not given here.
How the values were obtained:
[1] = molecular target: Tyrosine-protein kinase ABL1 (Homo sapiens) (UniProt P00519); assay: Binding affinity to dephosphorylated human recombinant abl
In short: (§1)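 Recombinant human abl (1 μg), either Src-phosphorylated or tyrosine phosphatase-treated, incubated 1 h at 4 °C with immobilized GNF-3 resin; after five washes bound protein eluted by boiling in Laemmli buffer and detected by SDS-PAGE/anti-abl immunoblot. Immobilized methyl analogue used as control matrix.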

[2] = molecular target: Tyrosine-protein kinase ABL1 (Homo sapiens) (UniProt P00519); assay: Binding affinity to phosphorylated human recombinant abl; in short: as §1
[3] = molecular target: Tyrosine-protein kinase ABL1 (Homo sapiens) (UniProt P00519); assay: Displacement of abl from GNF2 resin using affinity chromatography at 1000 uM by competition binding assay
[4] = Cytotoxic activity against mouse 32D Bcr-abl negative cells
[5] = Cytotoxic activity against mouse 32D cells transfected with p210 Bcr-abl; format: cell-based

Tyrosine-protein kinase ABL1 (Homo sapiens), sequence (P00519 whole entry): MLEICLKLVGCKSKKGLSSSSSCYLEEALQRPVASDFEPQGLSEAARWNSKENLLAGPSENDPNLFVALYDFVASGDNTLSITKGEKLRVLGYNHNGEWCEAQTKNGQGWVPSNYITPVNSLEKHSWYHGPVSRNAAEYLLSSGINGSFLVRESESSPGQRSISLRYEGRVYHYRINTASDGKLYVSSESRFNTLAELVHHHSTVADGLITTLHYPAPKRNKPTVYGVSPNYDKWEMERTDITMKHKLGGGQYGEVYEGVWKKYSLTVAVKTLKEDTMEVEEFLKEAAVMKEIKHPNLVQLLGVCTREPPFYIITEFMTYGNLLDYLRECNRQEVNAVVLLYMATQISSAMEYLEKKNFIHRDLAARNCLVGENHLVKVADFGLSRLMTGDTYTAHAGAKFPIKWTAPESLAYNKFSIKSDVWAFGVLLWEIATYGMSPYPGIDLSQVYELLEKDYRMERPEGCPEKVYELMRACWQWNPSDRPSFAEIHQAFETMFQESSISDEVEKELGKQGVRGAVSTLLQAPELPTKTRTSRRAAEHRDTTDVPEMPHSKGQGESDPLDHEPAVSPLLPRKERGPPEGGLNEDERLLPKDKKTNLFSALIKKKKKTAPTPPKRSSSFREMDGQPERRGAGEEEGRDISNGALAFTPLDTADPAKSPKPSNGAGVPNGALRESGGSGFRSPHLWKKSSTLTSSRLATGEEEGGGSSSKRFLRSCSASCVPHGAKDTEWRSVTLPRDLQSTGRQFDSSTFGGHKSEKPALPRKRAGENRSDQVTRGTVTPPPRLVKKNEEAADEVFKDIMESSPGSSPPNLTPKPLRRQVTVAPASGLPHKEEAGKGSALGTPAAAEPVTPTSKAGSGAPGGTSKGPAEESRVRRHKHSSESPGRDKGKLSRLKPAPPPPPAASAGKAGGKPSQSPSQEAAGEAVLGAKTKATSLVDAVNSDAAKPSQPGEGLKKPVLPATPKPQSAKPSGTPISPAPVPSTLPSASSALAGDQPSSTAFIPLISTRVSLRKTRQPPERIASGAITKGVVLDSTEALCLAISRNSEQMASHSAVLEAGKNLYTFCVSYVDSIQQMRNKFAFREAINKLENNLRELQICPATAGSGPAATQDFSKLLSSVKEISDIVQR

SMILES: NCCOCCOCCOCCOCCOCCNC(=O)c1cccc(-c2cc(Nc3ccc(OC(F)(F)F)cc3)ncn2)c1
- Activity [1]: Active
- Activity [2]: Active

SMILES: Nc1ncnc2c1ncn2[C@@H]1O[C@H](COP(=O)(O)OP(=O)(O)OP(=O)(O)O)[C@@H](O)[C@H]1O
- Activity [3]: Active

SMILES: FC(F)(F)Oc1ccc(Nc2cc(NCCN3CCOCC3)ncn2)cc1
- IC50 [4]: > 40 µM
- IC50 [5]: 400 nM
